Measurements from ChEMBL document CHEMBL1759883, “Synthesis and biological evaluation of indazole derivatives” (Eur J Med Chem, 2011).

How the values were obtained:
[1] = target: Nitric oxide synthase, inducible (Rattus norvegicus) (UniProt Q06518); experiment: Inhibition of iNOS in LPS-stimulated Wistar rat lung assessed as inhibition of [3H]L-arginine to [3H]L-citrulline conversion at 1 mM by liquid scintillation counting
Summary of the method: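 Lungs from male Wistar rats (220–250 g) taken 6 h after i.v. LPS (10 mg/kg in saline), homogenized in Tris buffer pH 7.6 with protease inhibitors, and spun at 2500g. The supernatant was incubated 30 min at 37 °C with 10 µM L-arginine plus 40 nM L-³H-arginine, cofactors, 0.75 mM NADPH (final) and 10 mM EDTA. ³H-citrulline was isolated on Dowex-50W; compounds at 1 mM.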

[2] = target: Nitric oxide synthase 1 (Rattus norvegicus) (UniProt P29476); experiment: Inhibition of nNOS in untreated Wistar rat striata assessed as inhibition of [3H]L-arginine to [3H]L-citrulline conversion at 1 mM by liquid scintillation counting
Sequence of Nitric oxide synthase 1 (Rattus norvegicus) (P29476 whole entry): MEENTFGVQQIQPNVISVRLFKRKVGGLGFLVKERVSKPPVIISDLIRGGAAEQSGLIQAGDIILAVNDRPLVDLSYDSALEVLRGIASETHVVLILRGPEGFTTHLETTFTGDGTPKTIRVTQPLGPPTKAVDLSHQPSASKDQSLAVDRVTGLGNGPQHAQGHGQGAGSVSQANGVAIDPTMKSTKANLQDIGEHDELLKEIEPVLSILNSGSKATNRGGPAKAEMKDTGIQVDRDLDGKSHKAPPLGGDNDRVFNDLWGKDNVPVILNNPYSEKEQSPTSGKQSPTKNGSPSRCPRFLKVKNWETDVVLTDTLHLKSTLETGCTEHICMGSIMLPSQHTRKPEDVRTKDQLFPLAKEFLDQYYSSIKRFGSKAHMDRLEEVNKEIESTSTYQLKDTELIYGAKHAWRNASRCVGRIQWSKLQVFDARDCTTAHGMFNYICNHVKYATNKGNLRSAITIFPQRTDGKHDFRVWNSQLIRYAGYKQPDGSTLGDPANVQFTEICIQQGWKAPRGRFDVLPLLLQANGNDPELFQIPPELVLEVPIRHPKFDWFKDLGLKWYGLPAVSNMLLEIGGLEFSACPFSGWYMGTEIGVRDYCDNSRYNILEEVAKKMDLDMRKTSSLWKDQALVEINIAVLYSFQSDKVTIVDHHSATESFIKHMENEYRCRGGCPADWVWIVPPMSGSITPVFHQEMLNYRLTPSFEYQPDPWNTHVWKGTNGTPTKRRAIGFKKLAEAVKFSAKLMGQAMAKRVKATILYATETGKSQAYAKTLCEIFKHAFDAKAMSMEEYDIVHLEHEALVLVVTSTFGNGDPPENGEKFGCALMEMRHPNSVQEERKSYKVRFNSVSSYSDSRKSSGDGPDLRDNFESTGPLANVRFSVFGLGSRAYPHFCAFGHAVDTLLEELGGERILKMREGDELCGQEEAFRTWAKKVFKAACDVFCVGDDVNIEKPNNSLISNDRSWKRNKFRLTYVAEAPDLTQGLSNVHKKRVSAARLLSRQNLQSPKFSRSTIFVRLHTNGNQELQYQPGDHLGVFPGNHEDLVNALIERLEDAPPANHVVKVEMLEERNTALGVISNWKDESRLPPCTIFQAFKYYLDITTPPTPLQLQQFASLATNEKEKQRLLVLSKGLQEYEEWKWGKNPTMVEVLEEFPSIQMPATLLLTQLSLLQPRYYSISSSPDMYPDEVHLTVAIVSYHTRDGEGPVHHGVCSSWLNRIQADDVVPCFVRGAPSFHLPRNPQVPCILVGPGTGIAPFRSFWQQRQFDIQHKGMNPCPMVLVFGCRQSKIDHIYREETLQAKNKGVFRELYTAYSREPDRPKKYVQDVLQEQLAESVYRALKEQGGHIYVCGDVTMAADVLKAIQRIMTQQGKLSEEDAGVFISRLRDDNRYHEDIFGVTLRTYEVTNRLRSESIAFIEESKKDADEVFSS

Rattus norvegicus = species: Rattus norvegicus; experiment: Selectivity ratio of inhibition of iNOS in Wistar rat lung to inhibition of nNOS in Wistar rat striata
Nitric oxide synthase 1 = Nitric oxide synthase 1 (Rattus norvegicus, UniProt P29476); experiment: Inhibition of nNOS in untreated Wistar rat striata assessed as inhibition of [3H]L-arginine to [3H]L-citrulline conversion by liquid scintillation counting
Sequence of Nitric oxide synthase 1 (P29476 whole entry): as above

Sequence of Nitric oxide synthase, inducible (Rattus norvegicus) (Q06518 whole entry): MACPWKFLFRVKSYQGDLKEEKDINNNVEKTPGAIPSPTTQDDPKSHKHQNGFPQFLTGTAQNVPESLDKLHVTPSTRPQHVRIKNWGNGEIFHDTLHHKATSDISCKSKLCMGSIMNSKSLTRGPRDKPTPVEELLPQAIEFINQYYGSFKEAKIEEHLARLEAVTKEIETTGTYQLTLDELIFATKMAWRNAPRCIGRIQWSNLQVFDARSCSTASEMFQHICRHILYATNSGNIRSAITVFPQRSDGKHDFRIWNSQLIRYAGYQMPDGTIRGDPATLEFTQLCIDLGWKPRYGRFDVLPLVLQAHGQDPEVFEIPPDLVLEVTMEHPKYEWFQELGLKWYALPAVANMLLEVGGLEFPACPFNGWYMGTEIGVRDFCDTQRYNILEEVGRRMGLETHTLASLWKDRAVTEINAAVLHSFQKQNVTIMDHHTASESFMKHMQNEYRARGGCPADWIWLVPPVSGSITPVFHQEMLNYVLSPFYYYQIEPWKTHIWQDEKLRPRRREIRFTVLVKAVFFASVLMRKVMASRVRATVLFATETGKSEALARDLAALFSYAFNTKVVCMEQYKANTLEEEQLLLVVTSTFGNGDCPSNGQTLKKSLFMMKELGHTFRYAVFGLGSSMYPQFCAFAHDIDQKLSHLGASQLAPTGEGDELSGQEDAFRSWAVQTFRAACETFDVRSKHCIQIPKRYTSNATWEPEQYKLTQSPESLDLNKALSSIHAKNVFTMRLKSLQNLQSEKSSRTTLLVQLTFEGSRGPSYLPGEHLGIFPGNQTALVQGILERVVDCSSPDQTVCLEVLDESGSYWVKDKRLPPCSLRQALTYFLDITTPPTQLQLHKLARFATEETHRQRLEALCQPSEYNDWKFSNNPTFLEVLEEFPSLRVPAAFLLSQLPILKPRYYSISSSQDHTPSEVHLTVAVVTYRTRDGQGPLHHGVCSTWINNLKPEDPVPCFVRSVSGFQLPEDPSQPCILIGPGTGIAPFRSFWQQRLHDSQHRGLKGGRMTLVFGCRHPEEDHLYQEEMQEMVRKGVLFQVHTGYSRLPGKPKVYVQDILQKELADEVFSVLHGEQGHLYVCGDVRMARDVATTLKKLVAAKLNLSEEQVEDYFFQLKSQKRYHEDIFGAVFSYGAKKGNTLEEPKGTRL

| SMILES | inhibition [1] [%] | inhibition [2] [%] | Ratio (Rattus norvegicus) | IC50 (Nitric oxide synthase 1) [mM] |
| --- | --- | --- | --- | --- |
| COC(=O)c1c(F)c(F)c(F)c2[nH]nc(O)c12 | 22.6 | 6.3 |  |  |
| COC(=O)c1c(F)c(F)c2c(O)n[nH]c2c1F | 46.2 | 19.7 |  |  |
| Cc1n[nH]c2cc(F)cc(F)c12 | 74.3 | 52.1 |  |  |
| O=C(O)c1c(F)c(F)c2c(O)n[nH]c2c1F | 42 | 5.4 |  |  |
| CCOC(=O)c1c(F)c(F)c(F)c2[nH]nc(O)c12 | 38.7 | 1.2 |  |  |
| Cc1n[nH]c2c([N+](=O)[O-])c(F)cc(F)c12 | 92 | 90 |  |  |
| O=C(O)c1c(F)c(F)c2[nH]nc(O)c2c1F | 16.3 | 12.1 |  |  |
| O=[N+]([O-])c1c(F)cc(F)c2c(O)n[nH]c12 | 91 | 14.9 | 6 |  |
| O=c1[nH][nH]c2ccccc12 |  |  |  | > 1 |
| c1ccc2[nH]ncc2c1 | 45 | 11.2 |  |  |
| Fc1c(F)c(F)c2[nH]ncc2c1F | 98.7 | 43.3 | 2 |  |
| COC(=O)c1c(F)c(F)c(F)c2c(O)n[nH]c12 | 49.6 | 5.1 |  |  |
| CCOC(=O)c1c(F)c(F)c2c(O)n[nH]c2c1F | 53.5 | 10.2 |  |  |
| CCOC(=O)c1c(F)c(F)c(F)c2c(O)n[nH]c12 | 43.7 | 5.6 |  |  |
| Oc1n[nH]c2ccccc12 | 55.1 | 31.4 |  |  |
| N#Cc1cccc2cn[nH]c12 | 80 | 88 |  |  |
| CCOC(=O)c1c(F)c(F)c2[nH]nc(O)c2c1F | 51.8 | 2.5 |  |  |
| O=C(O)c1c(F)c(F)c(F)c2c(O)n[nH]c12 | 40.7 | 11.1 |  |  |
| Oc1n[nH]c2c(F)c(F)ccc12 | 89.1 | 57.1 |  |  |
| Oc1n[nH]c2cc(F)cc(F)c12 | 48.1 | 11.1 |  |  |
| CCc1n[nH]c2ccccc12 |  | 18.8 |  |  |
| FC(F)(F)c1n[nH]c2ccccc12 | 80.1 | 69.9 |  |  |
| Fc1c(F)c(F)c(-c2n[nH]c3c(F)c(F)c(F)c(F)c23)c(F)c1F |  |  | 10 |  |
| COc1cccc2c[nH]nc12 | 70 |  |  |  |
| Cc1n[nH]c2ccccc12 | 77.4 | 33.7 |  |  |
| O=C(O)c1c(F)c(F)c(F)c2[nH]nc(O)c12 | 62.6 | 1.8 | 35 |  |
| COC(=O)c1c(F)c(F)c2[nH]nc(O)c2c1F | 48.9 | 13.3 |  |  |
| Cc1n[nH]c2c(F)c(F)c([N+](=O)[O-])cc12 | 95.6 | 85.4 |  |  |
| O=[N+]([O-])c1cccc2c(O)n[nH]c12 | 8.2 | 18.9 |  |  |
| Cc1n[nH]c2c(F)c(F)ccc12 | 69.2 | 58.4 |  |  |
